Screening data (PubChem BioAssay)
Tb hexokinase: T. brucei hexokinase 1 inhibition. recombinant TbHK1, G6PDH-coupled NADH A340. inhibition, % at 10 µM. hit rate 0.11% among 220,000. AID 1430;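 active means inhibition of 50% or more in the single-dose primary screen; inactive means inhibition below 50%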
HKDC1 inhibitor: inhibitors of human hexokinase HKDC1; inhibition, % at 20 µM; hit rate 0.16% among 340,000; AID 493160; recombinant HKDC1, G6PDH/diaphorase resazurin coupled fluorescence;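 active means inhibition above about 35% when tested at 20 µM, limit read from the data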
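Test system: Recombinant HKDC1 (HK5) hexokinase enzyme, produced in-house | Input: HKDC1 at 5 µg/mL | Buffer or medium: Tris pH 8.0 buffer with MgCl2, Tween-20, BSA, BME | Schedule: 90 min reaction incubation at room temperature, dark | Technique: Resazurin-to-resorufin fluorescence via G6PDH and diaphorase coupling, 525/613 nm | Controls: DMSO wells with and without enzyme mix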
Diaph inh CS: counter-screen for diaphorase-based assays: diaphorase inhibitors and chemical oxidizers | diaphorase resazurin-to-resorufin fluorescence, NADH, 16 min; bacterial (C. kluyveri) enzyme, not human | inhibition, % at 20 µM | hit rate 0.69% among 190,000 | AID 1217;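 active means primary screen inhibition at 20 µM above a set limit, cut at about 50% in these data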
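Assay system – diaphorase enzyme from Clostridium kluyveri · Amount – diaphorase 0.14 U/mL (working solution) · Times – reaction incubation of 16 min at room temperature · Controls – No-NADH positive control and DMSO neutral control · Signal – resorufin fluorescence 544/590 nm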
Diaph act CS: activates diaphorase or chemically reduces, flagging diaphorase assay artifacts. Diaphorase/resazurin coupled assay, resorufin fluorescence, 16 min; hits give high values; 1 = vehicle wells, 0 = NADH-free wells. activation factor at 20 µM. hit rate 0.005% among 190,000;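 active means diaphorase activity raised at least twofold by the compound at 20 µM; inactive means activation factor below 2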
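Material: purified diaphorase enzyme from Clostridium kluyveri / Medium: HEPES pH 7.4 buffer with MgCl2 and Tween 20 / Schedule: enzyme reaction of 16 min at room temperature / Measured by: resorufin fluorescence, excitation 544 nm, emission 590 nm / Evaluation: rise in resorufin formation, marking diaphorase activation or chemical reduction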
G6PDH counter: L. mesenteroides G6PDH inhibition counter-screen | hit rate 0.12% among 200,000 | inhibition, % at 5 µM | Purified L. mesenteroides G6PDH, diaphorase/resazurin coupled fluorescence, 45 min; in the data active means inhibition above about 50%
PfGluPho inh: PfG6PD (Plasmodium falciparum) enzyme inhibition | PfGluPho enzyme, NADPH resazurin-diaphorase fluorescence | inhibition, % at 20 µM | hit rate 0.78% among 350,000 | AID 504690;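 active means inhibition reaching at least a set limit at 20 µM in the primary screen, cut at about 59% in these data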
PfGluPho conf: confirmation of Plasmodium falciparum G6PD inhibitors. shares compounds with PfGluPho inh. recombinant PfGluPho, NADPH-diaphorase-resazurin fluorescence. inhibition, % at 20 µM. hit rate 34% among 2,400. AID 504753;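 active means inhibition of at least 50% at 20 µM in any single replicate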
Diaph ctr 10uM: inhibits diaphorase or oxidizes, flagging false PfG6PD hits; inhibition, % at 20 µM; hit rate 39% among 820; shares compounds with PfGluPho inh; diaphorase-coupled resazurin reduction, fluorescence, NADPH 10 uM; AID 504862;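 active means average inhibition reaching 50% or more with the compound at 20 µM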;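 further: resorufin red fluorescence formed as diaphorase reduces resazurin using NADPH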
Diaphorase 30uM: counter-screen for P. falciparum G6PD inhibitors: diaphorase inhibitors, oxidizers. hit rate 29% among 820. inhibition, % at 20 µM. shares compounds with PfGluPho inh. Diaphorase/resazurin coupled assay, resorufin fluorescence, 30 uM NADPH;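 active means inhibition averaging 50% or more, tested at 20 µM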
Large screens that a line does not name were inactive (follow-up assays come after a bar, where shown). Only some compounds are listed: those with a hit (about 1.3% of all), similar ones and a draw of the others.

COC1(OC)C=CC(=O)C=C1NC(=O)c1ccccc1OC(C)=O	PfGluPho inh 63 (no result: Tb hexokinase, Diaph inh CS, Diaph act CS, G6PDH counter) | PfGluPho conf 64 | Diaph ctr 10uM inactive | Diaphorase 30uM inactive
Cc1nc2scc(-c3ccccc3)c2c(=O)n1N=C1C=CC(=O)C=C1	PfGluPho inh 113 (no result: Diaph inh CS, Diaph act CS) | PfGluPho conf 111 | Diaph ctr 10uM 95 | Diaphorase 30uM 89
O=C1CC(c2ccccc2)Sc2nc3ccccc3n21 (stereo not given)	none
O=C(Nc1ccc(N2CCCCC2)c(Cl)c1)c1ccc(N2CCOCC2)c([N+](=O)[O-])c1	none
O=C(Nc1ccncc1)c1cc2ccccc2cc1O	PfGluPho inh 68.0 (no result: Tb hexokinase, Diaph inh CS, Diaph act CS, G6PDH counter) | PfGluPho conf inactive
O=C(Nc1ccc(N2CCCC2)c(Cl)c1)c1ccc2c(c1)OCCO2	PfGluPho inh 67 (no result: Diaph inh CS, Diaph act CS, G6PDH counter) | PfGluPho conf inactive
CCc1nnc(N/N=C/c2ccc(-c3ccc([N+](=O)[O-])cc3)o2)n1N	PfGluPho inh 69 | PfGluPho conf inactive
CC(=O)Nc1ccc(S(=O)(=O)/N=C2\C(=O)c3ccccc3C([O-])=C2n2cc[n+](-c3ccccn3)c2)cc1	PfGluPho inh 69 (no result: Diaph inh CS, Diaph act CS, G6PDH counter) | PfGluPho conf 56 | Diaph ctr 10uM inactive | Diaphorase 30uM inactive
CSc1nc2c(c(=O)[nH]1)CCCC2	none
C1CCN(CC2CCCCN2)CC1 (stereo not given)	none (no result: Tb hexokinase, Diaph inh CS, Diaph act CS, G6PDH counter)
Cc1cc(C(=O)Nc2sc3c(c2C#N)CCC3)no1	none
Cc1cnccc1CN(C)Cc1cn(C)nc1-c1ccc(Oc2ccccc2)cc1	none
CCCCN(CCCC)C(=O)c1sc2nc(N3CCOCC3)c3c(c2c1N)CCCC3	PfGluPho inh 71 (no result: Diaph inh CS, Diaph act CS, G6PDH counter) | PfGluPho conf inactive
CCCC(=O)OCCNc1cc(Sc2nc3ccccc3[nH]2)c2nonc2c1[N+](=O)[O-]	PfGluPho inh 65 | PfGluPho conf inactive
CCCOc1ccccc1C(=O)Nc1ccc(S(=O)(=O)N2CCN(C)CC2)cc1	none (no result: Tb hexokinase, Diaph inh CS, Diaph act CS, G6PDH counter)
COc1ccc(NC(=S)NC(NC(=O)CCl)C(Cl)(Cl)Cl)c([N+](=O)[O-])c1 (stereo not given)	PfGluPho inh 65.4 | PfGluPho conf inactive
Nc1nonc1-n1nnc(C(=O)N/N=C/c2cccc(Cl)c2)c1-c1ccc2c(c1)OCO2	PfGluPho inh 119 (no result: Tb hexokinase, Diaph inh CS, Diaph act CS, G6PDH counter) | PfGluPho conf 99 | Diaph ctr 10uM 87 | Diaphorase 30uM 66
Cc1ccc2cccc(Oc3ccc([N+](=O)[O-])cc3[N+](=O)[O-])c2n1	PfGluPho inh 121 | PfGluPho conf 91 | Diaph ctr 10uM 94 | Diaphorase 30uM 80
CCN1C(=O)CSC1=Nc1ccc(C(=O)O)cc1	none (no result: Tb hexokinase, Diaph inh CS, Diaph act CS, G6PDH counter)
COc1ccc(CCC(=O)NCc2cn3ccccc3n2)cc1	none (no result: Diaph inh CS, Diaph act CS, G6PDH counter)
Cc1cc(C(=O)CSc2nnc(-c3cccs3)o2)c(C)n1-c1ccccc1	PfGluPho inh 79 | PfGluPho conf inactive
CCOC(=O)c1sc2nc(N3CCOCC3)c3c(c2c1N)CCC3	none
O=[N+]([O-])c1ccc2nc(-c3ccc(Cl)cc3)n(OCc3ccccc3)c2c1	PfGluPho inh 122 | PfGluPho conf inactive
COc1cc(Br)c(C(=O)c2nccc3cc(OC)c(OC)cc23)cc1OC	PfGluPho inh 88 (no result: Tb hexokinase, Diaph inh CS, Diaph act CS, G6PDH counter) | PfGluPho conf inactive
CCOc1cccc(CNc2ccc(O)cc2)c1OCc1ccc(Cl)cc1Cl	PfGluPho inh 69 | PfGluPho conf inactive
O=C(Nc1ccc(N2CCOCC2)c(Cl)c1)c1ccc(Cl)cc1	PfGluPho inh 100 | PfGluPho conf 61 | Diaph ctr 10uM 51 | Diaphorase 30uM inactive
O=[N+]([O-])c1cccc(SSc2cccc([N+](=O)[O-])c2)c1	PfGluPho inh 115 (no result: Tb hexokinase, Diaph inh CS, Diaph act CS, G6PDH counter) | PfGluPho conf 52 | Diaph ctr 10uM inactive | Diaphorase 30uM inactive
O=C(CSC(=S)N1CCCC1)N(Cc1nnc(-c2ccccc2Cl)o1)C1CC1	none (no result: Tb hexokinase, Diaph inh CS, Diaph act CS, G6PDH counter)
CCOC(=O)C1=C(O)/C(=C/c2ccc(OCC(=O)O)c(OCC)c2)SC1=Nc1ccc(OC)cc1	none
NC(=O)c1sc2nc(N3CCOCC3)c3c(c2c1N)CCCC3	PfGluPho inh 66 | PfGluPho conf inactive
O=[N+]([O-])c1ccc2c(c1Nc1ccccc1Cl)=NC1(CCCCC1)N=2	none (no result: Diaph inh CS, Diaph act CS, G6PDH counter)
Nc1nc(Sc2ccc([N+](=O)[O-])c3nonc23)c2[nH]cnc2n1	PfGluPho inh 122 (no result: Tb hexokinase, Diaph inh CS, Diaph act CS, G6PDH counter) | PfGluPho conf 109 | Diaph ctr 10uM 97 | Diaphorase 30uM 85
Cc1sccc1C1C(C#N)=C(N)SC(N)=C1C#N	none (no result: HKDC1 inhibitor, PfGluPho inh)
Nc1cc(Cl)ccc1N1CCCCC1	none
